# Test results: paper PMC6921677 (ACS Omega, 2019)
# Like-named read-outs stand apart in the source and are kept apart here.
# Key:
# CAL-27 (oral cancer) = experiment: MTT cell cytotoxicity assay, CAL-27; type: cell-based; conditions: Homo sapiens, CAL-27, 48 h, read-out: CAL-27 IC50 ± S.D
# How it was run: (§1)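 Cells maintained in high-glucose DMEM with 2 mM L-glutamine, 10% FBS and 1% antibiotics, passaged before 70% confluency. Seeded at 10 000/well, left overnight at 37 °C, washed, then exposed to a range of test compound concentrations for 48 h. MTT (0.5 mg/mL as added) for 4 h, formazan dissolved in DMSO, OD 570 nm. IC50 fitted from percent inhibition.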
# NCI-H460 (lung cancer) = experiment: MTT cell cytotoxicity assay, NCI-H460; type: cell-based; conditions: Homo sapiens, NCI-H460, 48 h, read-out: NCI-H460 IC50 ± S.D
# How it was run: as §1
# [1] = tested on: NIH-3T3 (mouse normal fibroblast); experiment: MTT cell cytotoxicity assay, NIH-3T3; type: cell-based; conditions: read-out: NIH-3T3 IC50 ± S.D
# How it was run: as §1
# S. aureus (NCTC 6571) = experiment: crystal violet biofilm inhibition assay, S. aureus; type: cell-based, Staphylococcus aureus; conditions: biofilm inhibition at 500 μM
# How it was run: (§2)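 Strains cultured in tryptone soya broth or agar. Test compound twofold serially diluted (500–1 μM) in TSB and inoculated at 5 x 10^5 CFU/mL. Incubated 24 h at 37 °C. Medium discarded and wells washed with sterile water, then stained with 0.1% w/v crystal violet for 15 min. Washed and air-dried; bound dye taken up in 30% v/v acetic acid. A590 gave percent biofilm inhibition.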
# E. coli (ATCC 25922) = experiment: crystal violet biofilm inhibition assay, E. coli; type: cell-based, Escherichia coli; conditions: for E. coli % Inhibition ± S.D: biofilm inhibition at 250 μM; for E. coli MBIC dose: biofilm inhibitory concentration, 24 h, crystal violet
# How it was run: as §2
# [2] = tested on: K. pneumoniae (ATCC 13882); experiment: crystal violet biofilm inhibition assay, K. pneumoniae; type: cell-based, Klebsiella pneumoniae; conditions: for K. pneumonia % inhibition ± S.D: biofilm inhibition at 250 μM; for K. pneumonia MBIC dose: biofilm inhibitory concentration, 24 h, crystal violet
# How it was run: as §2
# [3] = tested on: A. baumannii (ATCC 19606); experiment: crystal violet biofilm inhibition assay, A. baumannii; type: cell-based, Acinetobacter baumannii; conditions: for A. baumannii MBIC dose: biofilm inhibitory concentration, 24 h, crystal violet
# How it was run: as §2
Compound,IC50 (CAL-27 (oral cancer)) [µM],IC50 (NCI-H460 (lung cancer)) [µM],"IC50 ([1]; Mus musculus, NIH3T3, 48 h) [µM]",S. aureus % Inhibition ± S.D (S. aureus (NCTC 6571)),E. coli % Inhibition ± S.D (E. coli (ATCC 25922)) [%],E. coli MBIC dose (E. coli (ATCC 25922)) [µM],K. pneumonia % inhibition ± S.D [2] [%],K. pneumonia MBIC dose [2] [µM],"IC50 ([1]; MTT, 48 h treatment, normal mouse fibroblast) [µM]",A. baumannii % Inhibition ± S.D ([3]; biofilm inhibition at 125 μM) [%],A. baumannii MBIC dose [3] [µM],A. baumannii % Inhibition ± S.D ([3]; biofilm inhibition at 250 μM) [%]
O=c1[nH]cc(F)c(=O)[nH]1 [5-fluorouracil],2.41 ± 0.89,4.54 ± 1.67,> 100,,,,,,,,,
"O.O.O=C([O-])Cc1ccccc1Nc1c(Cl)cccc1Cl.[Li+].c1cnc2c(c1)ccc1cccnc12 [Complex 3, [Li(phen)(H2O)2][dcf]]",,,,3.306 ± 0.166%,76.22 ± 0.026,250,77.91 ± 0.062,250,135 ± 4.96,87.924 ± 0.073,125,
"O.O.O.O.O=C([O-])Cc1ccccc1Nc1c(Cl)cccc1Cl.O=C([O-])Cc1ccccc1Nc1c(Cl)cccc1Cl.[K+].[K+].c1cnc2c(c1)ccc1cccnc12.c1cnc2c(c1)ccc1cccnc12 [Complex 2, [K2(phen)2(dcf)2(H2O)4]]",,,,–1.497 ± 0.288%,72 ± 0.091,250,77.26 ± 0.063,250,,,250,86.158 ± 0.068
